This is a sample that favours compounds with a hit; in the whole collection about 2% have one here.
dFosB act-1: mouse delta FosB homodimer activation; purified delta FosB, TAMRA-CDK5 oligo fluorescence polarization; percent of positive-control signal above neutral wells; P13346; 0.99% of 340,000 active; activation, % at 25 µM;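 active = mean activation above about 17%, with every replicate also reaching it, limit read from the data, passing the limit was not always enough; inconclusive = only one of the two conditions met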
C2C12 statin: suppressors of simvastatin-induced myotoxicity in C2C12 myotubes; ATP luminescence, 48 h; scaled: DMSO 0, geranylgeraniol control 100; 0.78% of 330,000 active; rescue of ATP level, % at 7.49 µM;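 active = mean ATP rescue above about 67%, or every replicate alone reaching that limit, limit read from the data, passing the limit was not always enough; inconclusive = no clear call, values can overlap the other calls; inactive = mean under the limit and some replicate under it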;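 note: myotubes were challenged with 10 µM simvastatin during compound exposure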
CAL PDZ FP-1: blocks peptide binding to the human CAL PDZ domain. purified CAL PDZ, TMR-peptide fluorescence polarization, 1 h. inhibition, % at 24.9 µM. AID 602252. 0.92% of 300,000 active;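 active = mean inhibition of at least 30% with at least half of replicates also reaching 30%; inconclusive = no clear call, values can overlap the other calls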
S100A4 MyoIIA: S100A4-myosin IIA interaction inhibition. P26447. S100A4/TAMRA-MyoIIA peptide fluorescence polarization. inhibition, % at 10.7 µM. 0.14% of 360,000 active;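 active = mean inhibition of at least 70% across replicates, with every replicate also reaching that level; inconclusive = mean inhibition reaches 70% but some replicates fall short; inactive = mean inhibition below 70%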
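Material: S100A4 monomer protein | Medium: HEPES pH 7.2 with CaCl2, KCl, NaCl, DTT, Triton | Reagent: Labelled myosin peptide probe, 5 nM | Doses: One dose per compound | Times: 5 min incubation before reading | Benchmarks: Neutral control DMSO, positive control TFP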
CDK5 inh: blocks human CDK5/p35 kinase activity; Q00535+Q15078; Recombinant CDK5/p35, ADP-Glo luminescence, 60 min; inhibition, % at 10 µM; 0.01% of 330,000 active;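 active = highest replicate inhibition of at least 50% and at least 75% of replicates reaching 50%; inconclusive = only one of the two criteria met; inactive = both criteria failed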
Target sequence (Q00535 whole entry, looked up): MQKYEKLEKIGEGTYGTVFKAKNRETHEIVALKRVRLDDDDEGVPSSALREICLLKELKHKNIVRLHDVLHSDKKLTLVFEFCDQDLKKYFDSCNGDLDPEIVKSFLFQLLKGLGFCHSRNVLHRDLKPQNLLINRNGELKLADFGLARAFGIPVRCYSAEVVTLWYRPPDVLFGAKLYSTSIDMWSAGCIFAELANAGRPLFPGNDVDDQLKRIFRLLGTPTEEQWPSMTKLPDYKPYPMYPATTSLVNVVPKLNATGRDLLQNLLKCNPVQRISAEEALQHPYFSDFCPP
Target sequence (Q15078 whole entry, looked up): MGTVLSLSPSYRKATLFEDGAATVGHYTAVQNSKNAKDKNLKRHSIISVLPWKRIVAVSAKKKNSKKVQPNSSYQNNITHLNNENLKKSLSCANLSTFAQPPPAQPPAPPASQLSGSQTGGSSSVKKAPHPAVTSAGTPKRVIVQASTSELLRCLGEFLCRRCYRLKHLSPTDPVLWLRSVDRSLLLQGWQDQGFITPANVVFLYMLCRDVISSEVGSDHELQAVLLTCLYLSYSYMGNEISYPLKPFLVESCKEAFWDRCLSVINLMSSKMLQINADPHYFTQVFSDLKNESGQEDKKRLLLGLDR
CAL PDZ FP-2: blocks peptide binding to human CAL PDZ domain; 0.02% of 330,000 active; AID 504414; inhibition, % at 20 µM; purified CAL PDZ, TMR-peptide fluorescence polarization, 1 h; Q9HD26;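 active = highest replicate inhibition of at least 40%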
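Control set: unlabelled peptide and DMSO controls / Material: purified CerCALP PDZ construct / Timing: 1 h incubation at room temperature before polarization reading / Doses: 20 µM, one dose / Detection: fluorescence polarization (mP)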
dFosB act-2: activators of mouse delta FosB homodimer DNA binding | purified delta FosB, TAMRA-CDK5 oligo fluorescence polarization; normalised: neutral wells 0, positive control 100 | activation, % at 24.9 µM | shares compounds with dFosB act-1 | 2,400 tested, under 10 active;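 active = highest replicate activation at or above 34% and every replicate reaching that threshold; inconclusive = meets only one of the two criteria; inactive = meets neither criterion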;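 note: higher polarization means more probe DNA bound by delta FosB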
Numbers stand for hits; . = inactive; ? = inconclusive; / = not tested or not shown.

SMILES	dFosB act-1	C2C12 statin	CAL PDZ FP-1	S100A4 MyoIIA	CDK5 inh	CAL PDZ FP-2	dFosB act-2
CCc1ccc(NC(=O)C2CCCN(S(=O)(=O)c3ccc4[nH]c(=O)ccc4c3)C2)cc1 (stereo not given)	29.3	?	.	.	.	.	.
NC(=O)c1ccc(NC(=O)CCC(=O)N2CCN(S(=O)(=O)c3ccc(Cl)cc3)CC2)cc1	.	/	.	.	.	.	/
CCc1cccc2c(C(=O)COC(=O)c3ccc(O)cc3)c[nH]c12	35.9	.	.	.	.	.	.
O=C(CN1C(=O)/C(=C/c2ccco2)SC1=S)Nc1ccc(C(=O)O)c(O)c1	.	.	.	.	.	.	/
OCc1cn(-c2ccccc2)nc1-c1ccc(Br)cc1	.	.	.	.	.	.	/
O=C(CNC(=O)c1ccc(-c2ccccc2)cc1)Nc1ccc(S(=O)(=O)Nc2ncccn2)cc1	25	.	.	.	.	.	.
Cc1cc(O)c(-c2cc(C(=O)Nc3ccc(S(=O)(=O)N4CCOCC4)cc3)[nH]n2)cc1C	24.6	.	.	/	.	.	.
COc1ccc(-c2csc(NC(=S)NC(=O)c3cccs3)n2)cc1OC	.	/	.	.	.	.	/
COc1cc(NC(=O)c2cc([N+](=O)[O-])ccc2NC(=O)CNCc2ccccn2)cc(OC)c1	35.5	.	.	.	.	.	.
CCn1c(SCC(=O)N2CCc3ccccc32)nnc1-c1c[nH]c2ccccc12	.	.	.	/	.	.	/
COc1ccc(CCN(C)C(=O)C2CCN(Cc3ccccc3)CC2)cc1OC	.	.	.	.	.	.	/
O=C(CSCc1nc2c(nnn2Cc2ccc(F)cc2)c(=O)[nH]1)Nc1c(Cl)cc(Cl)cc1Cl	29.1	/	.	.	.	.	.
COc1ccc(/C=C2\SC(=O)N(CC(=O)Nc3ccc(O)cc3)C2=O)cc1OC	25	.	.	.	.	.	.
Cc1cccc(C)c1NS(=O)(=O)c1ccc(NC(=O)c2ccc(Cl)c([N+](=O)[O-])c2)cc1	39.6	.	.	.	.	.	.
COc1ccc2nc(NC(=O)Nc3cccc4ccccc34)sc2c1	56.7	/	.	.	.	.	.
O=C(C1=C(O)C(=O)N(CCN2CCOCC2)C1c1ccc(F)cc1)c1cc2ccccc2o1 (stereo not given)	.	.	.	.	.	.	/
Cc1ccc2nc(C)cc(Nc3ccc([N+](=O)[O-])cc3)c2c1	63.4	/	.	.	.	.	.
COc1ccc(C(=O)Nc2ccccc2C(=O)N2CCCCCC2)cc1	.	.	/	.	.	.	/
COC(=O)[C@@H](NS(=O)(=O)c1ccc(F)cc1Br)C(C)C	/	.	/	.	/	/	/
Cc1cccc(NC(=O)NNC(=O)COc2ccc3ccccc3c2)c1	?	.	.	.	.	.	/
CC(/C=C1\SC(=O)N(CC(=O)Nc2cccc(O)c2)C1=O)=C\c1ccccc1	24	.	.	/	.	.	.
CCOc1cc(/C=N/N=C(\N)c2nonc2N)cc(Br)c1OCc1cccc2ccccc12	40.7	.	.	/	.	.	.
COc1ccc(CNC(=O)C(C#N)c2nc3ccccc3nc2N2CCCC2)cc1 (stereo not given)	.	.	.	/	.	.	/
O=C(CSc1nnc(CNC(=O)c2ccccc2F)o1)NCCc1ccccc1	.	/	.	/	.	.	/
COc1ccc(NC(=O)c2cc([N+](=O)[O-])ccc2NC(=O)CNCc2ccccn2)c(OC)c1	.	.	.	.	.	.	/
SMILES	dFosB act-1	C2C12 statin	CAL PDZ FP-1	S100A4 MyoIIA	CDK5 inh	CAL PDZ FP-2	dFosB act-2
O=c1[nH]cnc2cc(-c3ccc(Br)cc3)sc12	45	.	.	.	.	.	.
CCOc1cccc(C2C(C(=O)c3ccc(C)o3)=C(O)C(=O)N2Cc2ccncc2)c1 (stereo not given)	.	/	.	/	.	.	/
CCCNC(=O)N1CC(=O)N2[C@@H](CO)[C@H](c3ccc(C#Cc4ccc(F)cc4)cc3)[C@@H]2C1	/	/	/	.	/	/	/
Cc1cc(C)cc(N2C(=O)c3nccnc3C2=O)c1	.	.	.	.	.	.	/
CC(C)(C)NC(=O)CN(C(=O)Cn1nnc(-c2ccc(Cl)cc2)n1)C1CCN(Cc2ccccc2)CC1	26.2	/	.	/	.	.	.
CN(C)CCN(C(=O)c1ccc2ccccc2c1)c1nc2c(F)cc(F)cc2s1	35.7	.	.	.	/	.	.
